EP2 mod: modulators of human EP2 prostaglandin E2 receptor; EP2-expressing cells, cAMP HTRF FRET, PGE2 co-stimulation; induction, % at 25 µM; 260,000 tested, 0.83% active;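 active = compounds whose cAMP rise, as percent of the full-agonist control response, exceeds 60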;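 also: rat C6 glioma line stably carrying human EP2 under a CMV promoter; the protocol text gives 20 µM as final concentration; 100% = response of wells given 1 µM PGE2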
Target sequence (P43116 whole entry, looked up): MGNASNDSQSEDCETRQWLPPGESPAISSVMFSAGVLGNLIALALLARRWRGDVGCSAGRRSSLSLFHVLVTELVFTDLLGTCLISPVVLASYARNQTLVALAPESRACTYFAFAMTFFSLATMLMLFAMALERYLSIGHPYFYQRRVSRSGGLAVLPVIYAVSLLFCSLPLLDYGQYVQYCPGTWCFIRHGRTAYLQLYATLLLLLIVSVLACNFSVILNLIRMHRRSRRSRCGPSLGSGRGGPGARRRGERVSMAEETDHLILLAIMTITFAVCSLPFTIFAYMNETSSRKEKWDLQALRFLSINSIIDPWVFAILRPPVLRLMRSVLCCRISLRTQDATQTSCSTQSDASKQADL
Efa HMGR inh: E. faecalis class II HMG-CoA reductase inhibition | purified E. faecalis HMGR, NADPH absorbance 340 nm kinetic | inhibition, % at 10 µM | 190,000 tested, 0.41% active;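 active = inhibition above a set limit, the median over all tested compounds plus 3 SD, cut at about 9.5% in these data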;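 also: enzyme runs in reverse so mevalonate oxidation gives rising NADPH absorbance; 0% = complete reaction with DMSO and 100% = background rate lacking mevalonate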
PGE2 EP2 inh: blocks the human prostaglandin E2 receptor EP2. C6 glioma cells expressing human EP2, cAMP TR-FRET; cells stimulated with saturating PGE2. inhibition, % at 25 µM. 260,000 tested, 0.52% active;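 active = percent inhibition above 40 after rounding to a whole number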;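 also: rat C6 glioma host cells with rolipram phosphodiesterase inhibitor present; the protocol text gives 20 µM as final concentration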
Tb hexokinase: T. brucei hexokinase 1 inhibition; AID 1430; recombinant TbHK1, G6PDH-coupled NADH A340; inhibition, % at 10 µM; 220,000 tested, 0.11% active;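 active = inhibition of 50% or more in the single-dose primary screen; inactive = inhibition below 50%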
bCat nuc transl: alters nuclear translocation of beta-catenin in HeLa cells; nuclear translocation activity, % at 5 µM; 190,000 tested, 0.3% active; immunofluorescence imaging;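 active = nuclear translocation activity above 50% at 5 µM, with a well cell count of 50 or more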;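 also: per-cell ratio of nuclear to cytoplasmic median beta-catenin stain intensity; plate controls were DMSO negative control for no effect and GSK-3 inhibitor IX positive control for full effect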
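Read-out: Nuclear/cytoplasmic beta-catenin signal ratio, % activation | Assay system: Human HeLa cell line | Times: 24 h compound exposure at 37°C, 5% CO2 | Signal: Fluorescence imaging of beta-catenin antibody stain plus DAPI | Dosing: 5 µM primary, 0.02–20 µM confirmation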
MT stabilize HCS: microtubule stabilization, imaging screen; HeLa tubulin immunostaining HCS, 24 h; share of cells brighter than vehicle mean+2SD; AID 2205; % tubulin-high responders, % at 10 µM; 200,000 tested, 0.83% active;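 active = plate Z-score above 3 for both tubulin-high and condensed-nucleus cell shares, with cell loss under 80%, at 10 µM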;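 also: anti alpha tubulin signal scored within the nucleus-defined area of each cell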
The depositor's hits bear a star; / = not tested or not shown; ! = not confirmed by another sample. Shown are actives, neighbours in structure and some others; about 2.4% of the full set was active somewhere.

SMILES	EP2 mod	Efa HMGR inh	PGE2 EP2 inh	Tb hexokinase	bCat nuc transl	MT stabilize HCS
Cc1ccccc1-n1cc(CNCc2c(C(=O)N(C)C)nc3ccc(Cl)cn23)cn1	2.1	13.0*	9.8	-9.5	0.1	0.8
CCc1ccc(NC(=O)CSc2nc3cc(OC)ccc3cc2C#N)cc1	26.8	/	18.9	/	/	/
NC(=O)CSc1nc2ccccc2n1Cc1ccccc1F	6.8	1.4	16.2	-2.7	/	3.5
CC(C)(C)OC(=O)N1CCC[C@H]1C(=O)c1cccs1	-38.8	/	/	/	/	/
Cc1ccc2[nH]c(=O)c(CN(CC3CCCO3)C(=S)Nc3ccccc3)cc2c1 (stereo not given)	25.2	-1.9	8.0	-8.6	0.0	12.0*
COc1ccccc1OCc1nnc(SCC(=O)Nc2ccc(Cl)cc2)n1C	-30.1	/	3.3	/	/	/
O=C(NNC(=O)c1ccc(NC(=O)c2ccccc2)cc1)c1ccccc1	-3.8	0.2	3.7	1.3	0.6	5.6
CCc1nn(CC(=O)N2C(C)CCCC2C)c(=O)c2cc3sccc3n12 (stereo not given)	-52.1	/	/	/	/	/
ClC(=Nc1cccc2ccccc12)N(c1ccccc1)c1ccccc1	37.8	/	39.7*	/	/	/
Clc1ccc(Cn2ncc3c(NCc4ccco4)ncnc32)c(Cl)c1	-36.2	-2.3	11.8	7.2	/	46.0*
COC(=O)/C(=C/c1c[nH]c2ccccc12)[N+](=O)[O-]	-48.3	-4.8	140.6*	1.0	0.0	2.2
COc1ccc(CCNC(=O)CSc2ccc3ccccc3c2)cc1OC	-10.9	-4.0	6.4	0.4	-1.5	5.1
COc1ccccc1C(c1nnnn1C(C)(C)C)N1CCCc2ccccc21 (stereo not given)	67.5*!	0.0	10.2	2.3	-3.4	3.2
O=C(Nc1ccc(-c2csc(-c3ccccc3)n2)cc1)c1ccccc1Cl	-32.0	-7.0	12.5	-3.7	0.2	17.2*
CCc1nnc(NC(=O)CSc2nc3ccc(C)cc3cc2C#N)s1	-21.2	/	9.0	/	/	/
CCCCC(=O)Nc1nc(C)c(-c2csc(Nc3cc(OC)ccc3OC)n2)s1	21.9	-3.2	12.5	-8.0	39.1	52.3*
Cc1cc(C(F)(F)F)nn1CC(=O)NNC(=S)Nc1ccc(Cl)cc1	1.5	-2.9	196.1*	5.6	0.3	2.9
CCOC(=O)c1cc(-c2ccc(OC)cc2)n(CCC(=O)NC2CCN(Cc3ccccc3)CC2)c1C	-8.8	10.3*	5.5	0.3	-3.0	3.3
O=S(=O)(O)c1ccc(N=Nc2ccc3c(S(=O)(=O)O)cccc3c2O)c2ccccc12	-8.9	/	55.5*	/	/	/
COC(=O)c1cc(-c2ccc(C(c3c(C)[nH][nH]c3=O)c3c(C)[nH][nH]c3=O)o2)ccc1Cl	-71.8	/	40.0*	/	/	/
CCOC(=O)C1=C(c2ccccc2)NC(SCC(=O)NC2CCCCC2)=C(C#N)C1c1ccco1 (stereo not given)	27.1	-3.7	71.4*	-2.8	-1.4	2.4
FC(F)(F)c1cccc(NC(=S)N(CCCN2CCCC2)Cc2cccn2Cc2ccc(Cl)cc2)c1	-3.5	-3.2	13.8	48.9	1.1	76.4*
CCCOc1ccccc1C1CC(=O)NC(C)=C1C(=O)OCC(C)C (stereo not given)	20.3	-9.4	6.2	0.6	1.4	1.8
Cc1cc(C)cc(OCc2nc3ncc(Br)cc3[nH]2)c1	/	/	8.0	31.7	/	34.4*
Cc1cccc2cc(C(c3nnnn3Cc3ccc4c(c3)OCO4)N3CCN(C)CC3)c(=O)[nH]c12 (stereo not given)	-21.9	/	6.1	/	/	/
SMILES	EP2 mod	Efa HMGR inh	PGE2 EP2 inh	Tb hexokinase	bCat nuc transl	MT stabilize HCS
Cc1cc(C)cc(N(C(=O)Cc2cccs2)C(C(=O)NC2CCCCC2)c2cccnc2)c1 (stereo not given)	-7.6	/	21.5	/	/	/
COCCOC(=O)c1[nH]c2c(c1C)C(=O)CC(c1cccs1)C2 (stereo not given)	-34.1	0.0	2.0	-1.8	21.0	23.3*
C[N+](C)(C)/N=C/c1ccc(O)c(O)c1	15.2	/	30.8	/	/	/
COc1ccc(NC(=O)N(Cc2cccs2)Cc2cc3cc(OC)c(OC)cc3[nH]c2=O)cc1	-14.1	/	11.8	/	/	/
COC(=O)[C@@]1(Cc2ccc(F)cc2)[C@H]2c3cc(C(=O)N(C)C)n(Cc4nc5ccccc5[nH]4)c3C[C@H]2CN1C(=O)c1ccccc1	12.8	11.5*	9.9	-3.4	-4.1	3.6
CC(=O)Nc1nc2ccccc2n1CCOc1ccccc1	-11.5	1.3	10.1	-2.6	/	2.7
O=C(Cc1cccs1)Nc1cccc(-c2nc3cc4ccccc4cc3[nH]2)c1	-78.1	-4.3	117.3*	-6.0	-0.4	3.2
O=C(NCC(=O)N(Cc1cccs1)C(C(=O)NC1CCCC1)c1ccncc1)c1ccco1 (stereo not given)	-4.0	32.9*	14.4	-7.2	/	2.8
CC1CCN(C(=O)C23CCC(C)(C(=O)C2)C3(C)C)CC1 (stereo not given)	-11.6	/	10.8	/	/	/
C/C=C/Cn1c(SCc2ccccc2)nc2c1c(=O)[nH]c(=O)n2C	65.8*!	1.7	9.7	15.2	0.2	3.4
Cc1cc2c(cc3c(=O)n(CC(=O)N4CCCCC4)nc(C)n32)s1	-5.5	/	/	/	/	/
CCc1nnc(NC(=O)CSc2nnc(-c3ccccc3O)n2-c2ccc(C)cc2C)s1	33.3	-9.8	8.6	4.0	0.4	37.9*
COC(=O)Cn1nc2c(C)cc3ccc(OC)cc3n2c1=O	-1.4	/	/	/	/	/
Cc1ccc(OCC(=O)Nc2ccccc2-c2ccccc2)cc1	60.1	/	-1.8	8.9	-9.2	1.2
O=C(CCn1c(=O)sc2ccccc21)NCc1cccs1	-6.0	1.1	8.4	-3.5	0.0	3.5
CCOc1ccc(Br)cc1CNCCN1CCOCC1	39.2	0.6	8.7	9.5	-3.5	0.6
CCOc1ccccc1NC(=O)CSc1nc(C2CC2)nc2sc(C)c(C)c12	60.8*	/	8.7	/	/	/
C=CC(C1=CC(=O)C=CC1=O)c1ccccc1 (stereo not given)	-1.4	/	8.5	/	/	/
O=c1c2ccccc2nc(/C=C/c2cccnc2)n1Cc1ccccc1	15.9	2.3	2.9	-17.8	8.0	2.3
Nc1nccc(-c2nn(-c3ccc(Cl)cc3)ccc2=O)n1	0.8	/	18.9	-25.4	-2.1	/
O=C(Nc1nnc(-c2cccs2)s1)c1ccco1	4.0	/	44.3*	/	/	/
Cc1ccc(-c2nnc(-c3ccc(C)o3)o2)cc1	-6.0	/	11.3	/	/	/
O=C(COC(=O)c1ccc(NS(=O)(=O)c2cccs2)cc1)NCc1ccco1	18.9	/	6.0	1.3	110.8*	/
S=C(Nc1ccccc1)Nc1nc2ccccc2n1CCOc1ccccc1	13.4	2.9	4.0	-8.4	2.2	30.5*
Cc1ccc(CN(CCCn2ccnc2)Cc2ccc(N3CCCC3)c(F)c2)o1	-5.4	/	5.5	/	/	/
C=CCNC(=S)N(Cc1ccccc1)Cc1ccccc1	60.7*	-7.3	4.5	2.3	-1.7	6.5
COc1cccc(CC(=O)Nc2nc(-c3cc(OC)ccc3OC)cs2)c1	-20.2	12.2*	4.6	7.8	-1.6	2.7
Cn1c(=O)c2c(nc(CN3CCN(c4ccccc4)CC3)n2Cc2ccccc2F)n(C)c1=O	/	/	/	/	-3.8	/
CCn1c(SCC(=O)Nc2cccc3ccccc23)nnc1-c1ccncc1	-14.9	/	8.3	/	/	/
COc1ccc(N2C(=O)C(=O)/C(=C(\O)c3ccc(C)cc3)C2c2cccnc2)cc1 (stereo not given)	-7.5	/	11.0	/	/	/

High-throughput results deposited in PubChem BioAssay by several laboratories.
